From PubChem
PPC-1+TRAIL kill: PPC-1 cancer cell killing with TRAIL present; PPC-1 cells + TRAIL, ATPLite viability luminescence; cell killing (% activity), % at 4 µM or 5 µM; hit rate 0.41% among 220,000; AID 1443;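 active = cell killing above 50% in the first pass at 4 µM, then a duplicate retest at 5 µM averaging 50% or more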;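 also: plate controls were cells with TRAIL plus DMSO for no effect and medium-only wells lacking cells for full effect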
FLuc inh counter: Photinus pyralis luciferase inhibition counter-screen | P08659 | ATPLite firefly luciferase biochemical luminescence, 10 min | inhibition, % at 10 µM | hit rate 1.5% among 200,000 | AID 1006;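 active = inhibition above about 50% when tested at 10 µM, limit read from the data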
Target sequence (P08659 whole entry, looked up): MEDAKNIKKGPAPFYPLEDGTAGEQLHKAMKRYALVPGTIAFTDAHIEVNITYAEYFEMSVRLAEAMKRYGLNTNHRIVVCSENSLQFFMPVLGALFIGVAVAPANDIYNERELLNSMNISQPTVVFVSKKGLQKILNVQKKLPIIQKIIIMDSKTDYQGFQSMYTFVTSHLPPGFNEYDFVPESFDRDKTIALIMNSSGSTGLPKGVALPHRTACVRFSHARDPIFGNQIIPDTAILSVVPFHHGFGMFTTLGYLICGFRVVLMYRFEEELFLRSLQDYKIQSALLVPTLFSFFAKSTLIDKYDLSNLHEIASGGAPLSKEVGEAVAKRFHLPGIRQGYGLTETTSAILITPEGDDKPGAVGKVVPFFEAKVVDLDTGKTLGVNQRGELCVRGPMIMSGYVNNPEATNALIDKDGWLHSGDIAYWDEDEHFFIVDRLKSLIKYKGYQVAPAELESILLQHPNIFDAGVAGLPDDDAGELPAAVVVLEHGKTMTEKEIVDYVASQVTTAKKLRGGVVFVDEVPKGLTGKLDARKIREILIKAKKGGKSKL
C8 TRAIL sens: sensitizes caspase-8 expressing cells to TRAIL. inhibition (viability loss, TRAIL sensitization), % at 10 µM. NB7+C8 cells + TRAIL, ATPlite viability luminescence. hit rate 1% among 360,000;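 active = compounds causing at least 50% loss of cell viability in the single-dose screen, relative to plate controls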
FLuc stim CS: affects firefly luciferase, flagging false hits in luciferase stimulation screens | ATPlite luciferase biochemical, luminescence, 10 min; 0 = ATP-free wells, 1 = DMSO control | AID 1027 | 200,000 tested, under 10 active | P08659 | activation factor at 10 µM;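 active = luciferase activation factor, scaled between plate controls, of at least 2 with compound at 10 µM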
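System: luciferase plus luciferin reagent, cell-free; medium: PBS as buffer for the ATP substrate; dosing: test compounds dosed from 2 mM stocks in 100% DMSO; timing: 10 min post-reagent at room temperature; measured by: luminescence measurement of luciferase light output; evaluation: luciferase activation, seen as luminescence increase over controls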
* hit, by the source's call; · = no result given. Rows were chosen to be rich in hits. Some 1.5% of all compounds tested hit in one or more screens of this group.

SMILES | PPC-1+TRAIL kill | FLuc inh counter | C8 TRAIL sens | FLuc stim CS
COC(=O)c1cc(C(=O)OCC(=O)N(C)c2ccccc2)cc([N+](=O)[O-])c1 | · | · | 3.7 | ·
O=C(O/N=C1/CCSc2ccccc21)c1ccc(F)cc1 | -0.1 | 88.4* | -5.8 | 0.1
C=CC(=O)N1C/C(=C/c2ccc(Cl)cc2)C(=O)/C(=C\c2ccc(Cl)cc2)C1 | · | · | 92.6* | ·
COc1ccc2cc(-c3cc(C(=O)OCC(=O)NC4CCS(=O)(=O)C4)c4ccccc4n3)ccc2c1 (stereo unspecified) | 95.3* | 95.2* | 92.5* | 0
COc1ccc2c(c1)C(=O)/C(=C/C=C/c1ccccc1)CC2 | 0.2 | 22.5 | 1.4 | 0.8
FC(F)(F)c1cc(Cl)c2nc(-c3ccccc3)cn2c1 | 7.5 | 41.3 | 51.2* | 0.6
O=C(/C=C/c1ccc(Cl)cc1Cl)c1nc2ccccc2[nH]1 | 27.3 | 66.3* | 36.8 | 0.3
O=C(N[C@@H](Cc1ccccc1)C(=O)N1CCN(S(=O)(=O)c2ccccc2F)CC1)c1ccco1 | · | · | -3.6 | ·
O=C1C(Cl)=C(NCCCN2CCOCC2)C(=O)c2ccccc21 | · | · | 83.4* | ·
O=C(CC1SC(=O)N(Cc2cccc3ccccc23)C1=O)Nc1nccs1 (stereo unspecified) | -4.4 | -6.8 | 52.9* | 1.1
CC12CC(NC(=O)N1CCc1ccccc1)c1ccccc1O2 (stereo unspecified) | 2.6 | 1.6 | -7.2 | 1
Nc1c2c(nc3sc4c(c13)CCCC4)-c1ccccc1CC2 | 42.5 | · | 66.1* | ·
CCc1ccc(-c2nc(CCl)cs2)cc1 | -7.3 | 64.8* | 15.0 | 0.4
COc1ccc(C[C@@H]2OC3(C=CC(=O)C=C3)O[C@H]2Cc2ccc(OC)cc2)cc1 | · | · | 92.8* | ·
Cc1cccc(NC(=O)/C=C/c2cccs2)n1 | 32.0 | 65.3* | 41.6 | 0.3
Cn1c(=O)c2cc(S(=O)(=O)Nc3cc(C(=O)O)cc(C(=O)O)c3)ccc2n(C)c1=O | 5.4 | -0.8 | -5.8 | 1
O=C(Nc1sc2c(c1C(=O)O)CCCCC2)c1ccccc1 | 35.6 | 71.8* | 38.0 | 0.3
COc1cccc2oc3cc(C#CC4(O)CCCCC4)ccc3c(=O)c12 | · | · | 72.2* | ·
CCOC(=O)c1ccc2ncc(-c3ccccc3)nc2c1 | 23.6 | 74.3* | 17.5 | 0.3
O=C1c2cccc(NCCCNCCO)c2C(=O)c2cccc(NCCCNCCO)c21 | · | · | 57.0* | ·
COc1ccc(/C=N/Nc2nncc3ccccc23)c(OC)c1 | 14.5 | 36.3 | 8.8 | 0.6
O=c1ncccn1C1OC(CO)C(O)C1O (stereo unspecified) | · | · | -18.3 | ·
COc1ccc(C(C(=O)NCC2CCCO2)N(C(=O)c2snc(C(N)=O)c2N)c2ccc(C)cc2)cc1OC (stereo unspecified) | · | · | 9.9 | ·
CCN(CC)c1ccc2c(c1)oc(=O)c1c(Cl)cc(=O)oc12 | 9.2 | -2.6 | 69.6* | 1
Cc1ccnc(NC(=O)c2cc3ccccc3oc2=O)c1 | 28.1 | 54.4* | 10.8 | 0.5
SMILES | PPC-1+TRAIL kill | FLuc inh counter | C8 TRAIL sens | FLuc stim CS
Cc1cc(C(=O)CSc2nnc(N)s2)c(C)n1Cc1cccs1 | 35.7 | 91.1* | 69.5* | 0.1
O=C(c1ccco1)N1CCc2ccccc21 | -7.9 | 13.5 | -0.7 | 0.9
Cc1cc(/C=C\c2ccc3cc(N(C)C)ccc3[n+]2C)c(C)n1-c1ccccc1 | · | · | 60.5* | ·
Cn1c(/N=C/c2c[nH]c3ccccc23)nc2ccccc21 | -6.8 | 87.8* | 38.0 | 0.1
Cc1cc2ncc(-c3ccccc3)nc2cc1C | · | · | 26.8 | ·
O=C(N/N=C/c1cccc(OC(=O)c2ccco2)c1)c1ccc(F)cc1 | 44.3 | 63.2* | 70.9* | 0.4
CC(=O)Oc1ccc(Oc2ccc(-c3noc(C)n3)cc2)cc1 | -13.8 | 0.1 | 34.3 | 1
C/C(=N\NC(=O)c1cc(C)[nH]n1)c1cccs1 | 6.8 | 55.9* | 18.3 | 0.4
COc1ccc(CCN(C)C2CCCN(C(=O)CCC(F)(F)F)C2)cc1OC (stereo unspecified) | · | · | -1.6 | ·
O=C(N/N=C/c1ccc[nH]1)c1ccncc1 | -1.6 | -0.9 | 4.0 | 1
Fc1cc(F)c(F)c(SCn2cc(Br)cn2)c1F | · | · | -16.2 | ·
O=C(Nc1cccc(O)c1)c1noc2c1CCCCC2 | -2.3 | 86.1* | 59.5* | 0.1
Cc1ccc(C)c(NC(=S)NC(NC(=O)Cc2cccc3ccccc23)C(Cl)(Cl)Cl)c1 (stereo unspecified) | 18.5 | -3.6 | 85.1* | 1
Cc1sc2nc(C)n(/N=C/c3ccc(O)cc3)c(=O)c2c1C | -5.8 | -3.5 | 50.5* | 1
O=C(Nc1ccccc1N1CCOCC1)c1cc2c(s1)CCCCC2 | 6.8 | 65.3* | 27.2 | 0.3
CCCCSc1ccc2nc(-c3ccc(C#N)cc3)cn2c1 | 18.7 | 13.2 | 12.2 | 0.9
CCOc1ccc(Nc2nc(N)c3ccccc3n2)cc1 | · | · | 86.1* | ·
COC(=O)C1=C(C)N(CCCC(=O)O)C(=O)NC1c1ccc([N+](=O)[O-])cc1 (stereo unspecified) | · | · | -12.8 | ·
Cc1cc(C)c2sc(N(CCCN(C)C)C(=O)c3ccc(S(=O)(=O)N(C)C4CCCCC4)cc3)nc2c1 | · | · | 76.0* | ·
CN(C)CCCN(C(=O)c1ccc(S(=O)(=O)N(C)C2CCCCC2)cc1)c1nc2ccc(Br)cc2s1 | · | · | 57.8* | ·
CCC(=O)N1CCc2cc(S(=O)(=O)NC(C(=O)NCc3ccc(C)cc3)C(C)C)ccc21 (stereo unspecified) | 19.6 | -10.7 | 1.8 | 1.1
S=C(c1ccc(-c2ccccc2Cl)o1)N1CCCCC1 | 1.3 | 48.6 | 30.8 | 0.5
CCC(=O)N1CCc2cc(S(=O)(=O)NC(C(=O)NC3CCCc4ccccc43)C(C)C)ccc21 (stereo unspecified) | 61.6* | -0.3 | 8.3 | 1
Cc1cc(NC(=O)CCC(=O)N(CC(=O)NCC2CCCO2)c2cccc(F)c2)no1 (stereo unspecified) | · | · | -7.7 | ·
Cc1ccc(/C(N)=N/OC(=O)c2cccs2)cc1 | 38.6 | 74.5* | 29.6 | 0.3
SMILES | PPC-1+TRAIL kill | FLuc inh counter | C8 TRAIL sens | FLuc stim CS
Cc1ccc(-c2cc(C(=O)N3CCN(c4ccccc4O)CC3)c3ccccc3n2)o1 | · | · | 64.8* | ·
COc1cc(S(=O)(=O)N2CCN(c3ccccc3)CC2)ccc1Cl | 22.6 | -2.1 | 5.0 | 1
CCCCn1c2c(c(=N)c3c1CCC3)CCC2 | -3.2 | 1.0 | 12.3 | 1
CC(=O)Nc1ccc(S(=O)(=O)N2CCN(c3nc4ccccc4n3CC(C)C)CC2)cc1 | · | · | -3.0 | ·
COc1ccc(-c2cc3c(=O)n(CC(=O)Nc4cccc(Cl)c4)nc(C)n3n2)cc1 | · | · | 22.9 | ·
N/C(=N\OC(=O)c1ccccc1)C(C(=O)NOC(=O)c1ccccc1)C1CCCCC1 (stereo unspecified) | · | · | 90.8* | ·
Cc1ccc(OCC(=O)Nc2ccc(S(=O)(=O)Nc3ccccn3)cc2)cc1C | 10.5 | -2.1 | 4.5 | 1
CCOc1ccc2oc(C(=O)Nc3cc(C)ccn3)c(C)c2c1 | · | · | 70.4* | ·
Cc1[nH]n(-c2cccc(Cl)c2)c(=O)c1C=NCc1ccco1 | -0.1 | 65.2* | 7.6 | 0.3
Cc1cccc(CS(=O)(=O)c2ncc(Cl)c(C(=O)Nc3nnc(C(C)C)s3)n2)c1 | · | · | 95.2* | ·
O=C1C(=Cc2ccc(F)cc2)Cc2ccccc21 | · | · | 19.1 | ·
